Experimental data: ChEMBL document CHEMBL1139934, “Synthesis and biological activity of imidazopyridine anticoccidial agents: part I” (Eur J Med Chem, 2007)

How the values were obtained:
[1] = test system: Eimeria acervulina; test: Anticococcidal activity against Eimeria acervulina in Chick assessed as reduction in oocyte at 12.5 ppm relative to control; format: functional; set-up: scale not given: the % may be the effect or the level left
How it was run: (§1)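 Expanded Mini-Assay Coccidiosis (ExMAC) in chickens infected with E. tenella, E. acervulina, E. mitis and E. maxima. Compound given in the feed at the stated ppm. Efficacy for each species is scored 0 to 4 from the percent oocyst reduction relative to an untreated control. Where a compound was tested more than once, all values are reported.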

[2] = test system: Eimeria mitis; test: Anticococcidal activity against Eimeria mitis in Chick assessed as reduction in oocyte at 6.25 ppm relative to control; format: functional; set-up: scale not given: the % may be the effect or the level left; how it was run: as §1
[3] = test system: Eimeria maxima; test: Anticococcidal activity against Eimeria maxima in Chick assessed as reduction in oocyte at 25 ppm relative to control; format: functional; set-up: scale not given: the % may be the effect or the level left; how it was run: as §1
[4] = test system: Eimeria maxima; test: Anticococcidal activity against Eimeria maxima in Chick assessed as reduction in oocyte at 12.5 ppm relative to control; format: functional; set-up: scale not given: the % may be the effect or the level left; how it was run: as §1
[5] = test system: Eimeria maxima; test: Anticococcidal activity against Eimeria maxima in Chick assessed as reduction in oocyte at 3.13 ppm relative to control; format: functional; set-up: scale not given: the % may be the effect or the level left; how it was run: as §1
[6] = test system: Eimeria mitis; test: Anticococcidal activity against Eimeria mitis in Chick assessed as reduction in oocyte at 12.5 ppm relative to control; format: functional; set-up: scale not given: the % may be the effect or the level left; how it was run: as §1
[7] = test system: Eimeria acervulina; test: Anticococcidal activity against Eimeria acervulina in Chick assessed as reduction in oocyte at 6.25 ppm relative to control; format: functional; set-up: scale not given: the % may be the effect or the level left; how it was run: as §1
[8] = test system: Eimeria tenella; test: Anticococcidal activity against Eimeria tenella in Chick assessed as reduction in oocyte at 25 ppm relative to control; format: functional; set-up: scale not given: the % may be the effect or the level left; how it was run: as §1
[9] = test system: Eimeria acervulina; test: Anticococcidal activity against Eimeria acervulina in Chick assessed as reduction in oocyte at 25 ppm relative to control; format: functional; set-up: scale not given: the % may be the effect or the level left; how it was run: as §1
[10] = test system: Eimeria tenella; test: Anticococcidal activity against Eimeria tenella in Chick assessed as reduction in oocyte at 6.25 ppm relative to control; format: functional; set-up: scale not given: the % may be the effect or the level left; how it was run: as §1
[11] = test system: Eimeria acervulina; test: Anticococcidal activity against Eimeria acervulina in Chick assessed as reduction in oocyte at 3.13 ppm relative to control; format: functional; set-up: scale not given: the % may be the effect or the level left; how it was run: as §1
[12] = test system: Eimeria maxima; test: Anticococcidal activity against Eimeria maxima in Chick assessed as reduction in oocyte at 6.25 ppm relative to control; format: functional; set-up: scale not given: the % may be the effect or the level left; how it was run: as §1
[13] = target: cGMP-dependent protein kinase (Eimeria tenella, UniProt Q8MMZ8); test: Inhibition of Eimeria tenella cGMP-dependent protein kinase by Ten_K assay
Sequence of cGMP-dependent protein kinase (Q8MMZ8 whole entry): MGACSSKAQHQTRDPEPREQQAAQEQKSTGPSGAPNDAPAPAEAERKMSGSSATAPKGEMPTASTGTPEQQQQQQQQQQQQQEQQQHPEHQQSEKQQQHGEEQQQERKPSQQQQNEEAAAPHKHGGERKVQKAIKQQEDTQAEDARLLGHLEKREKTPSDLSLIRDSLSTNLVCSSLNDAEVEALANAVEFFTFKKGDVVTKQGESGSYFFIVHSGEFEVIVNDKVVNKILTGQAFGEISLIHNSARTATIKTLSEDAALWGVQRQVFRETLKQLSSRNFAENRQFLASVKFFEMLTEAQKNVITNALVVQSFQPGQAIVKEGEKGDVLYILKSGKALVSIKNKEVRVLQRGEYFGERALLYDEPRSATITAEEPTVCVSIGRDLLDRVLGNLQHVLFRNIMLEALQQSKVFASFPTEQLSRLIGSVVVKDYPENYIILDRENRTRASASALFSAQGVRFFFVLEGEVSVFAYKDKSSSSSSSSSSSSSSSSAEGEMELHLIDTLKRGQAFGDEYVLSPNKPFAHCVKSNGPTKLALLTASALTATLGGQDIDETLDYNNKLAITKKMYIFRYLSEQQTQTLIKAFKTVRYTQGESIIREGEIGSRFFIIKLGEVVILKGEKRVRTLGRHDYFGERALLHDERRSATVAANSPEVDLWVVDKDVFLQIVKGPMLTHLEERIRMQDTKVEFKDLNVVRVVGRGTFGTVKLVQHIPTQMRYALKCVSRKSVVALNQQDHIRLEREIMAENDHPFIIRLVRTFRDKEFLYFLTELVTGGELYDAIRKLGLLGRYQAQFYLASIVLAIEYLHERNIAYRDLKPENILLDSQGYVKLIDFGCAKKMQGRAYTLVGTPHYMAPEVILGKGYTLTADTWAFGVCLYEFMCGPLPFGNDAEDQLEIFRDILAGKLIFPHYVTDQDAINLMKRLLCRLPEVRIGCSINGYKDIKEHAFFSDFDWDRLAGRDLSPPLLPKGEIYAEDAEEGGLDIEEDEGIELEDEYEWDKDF
How it was run: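 Ten_K (Tenella Kinase) assay measuring inhibition of E. tenella PKG enzyme activity. Result expressed as the concentration giving 50% inhibition (IC50, nM). Where a compound was tested more than once, all values are reported.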

[14] = test system: Eimeria tenella; test: Anticococcidal activity against Eimeria tenella in Chick assessed as reduction in oocyte at 3.13 ppm relative to control; format: functional; set-up: scale not given: the % may be the effect or the level left; how it was run: as §1
[15] = test system: Eimeria mitis; test: Anticococcidal activity against Eimeria mitis in Chick assessed as reduction in oocyte at 3.13 ppm relative to control; format: functional; set-up: scale not given: the % may be the effect or the level left; how it was run: as §1
[16] = test system: Eimeria tenella; test: Anticococcidal activity against Eimeria tenella in Chick assessed as reduction in oocyte at 12.5 ppm relative to control; format: functional; set-up: scale not given: the % may be the effect or the level left; how it was run: as §1
[17] = test system: Eimeria mitis; test: Anticococcidal activity against Eimeria mitis in Chick assessed as reduction in oocyte at 25 ppm relative to control; format: functional; set-up: scale not given: the % may be the effect or the level left; how it was run: as §1
[18] = test system: Eimeria acervulina; test: Anticococcidal activity against Eimeria acervulina in Chick assessed as reduction in oocyte at 1.25 ppm relative to control; format: functional; set-up: scale not given: the % may be the effect or the level left; how it was run: as §1
[19] = test system: Eimeria maxima; test: Anticococcidal activity against Eimeria maxima in Chick assessed as reduction in oocyte at 1.25 ppm relative to control; format: functional; set-up: scale not given: the % may be the effect or the level left; how it was run: as §1
[20] = test system: Eimeria tenella; test: Anticococcidal activity against Eimeria tenella in Chick assessed as reduction in oocyte at 1.25 ppm relative to control; format: functional; set-up: scale not given: the % may be the effect or the level left; how it was run: as §1
[21] = test system: Eimeria mitis; test: Anticococcidal activity against Eimeria mitis in Chick assessed as reduction in oocyte at 1.25 ppm relative to control; format: functional; set-up: scale not given: the % may be the effect or the level left; how it was run: as §1
[22] = target: cGMP-dependent protein kinase (Eimeria tenella) (UniProt Q8MMZ8); test: Inhibition of Eimeria tenella cGMP-dependent protein kinase at 100 nM by Ten_K assay
Sequence of cGMP-dependent protein kinase (Eimeria tenella) (Q8MMZ8 2-1003 limits assumed): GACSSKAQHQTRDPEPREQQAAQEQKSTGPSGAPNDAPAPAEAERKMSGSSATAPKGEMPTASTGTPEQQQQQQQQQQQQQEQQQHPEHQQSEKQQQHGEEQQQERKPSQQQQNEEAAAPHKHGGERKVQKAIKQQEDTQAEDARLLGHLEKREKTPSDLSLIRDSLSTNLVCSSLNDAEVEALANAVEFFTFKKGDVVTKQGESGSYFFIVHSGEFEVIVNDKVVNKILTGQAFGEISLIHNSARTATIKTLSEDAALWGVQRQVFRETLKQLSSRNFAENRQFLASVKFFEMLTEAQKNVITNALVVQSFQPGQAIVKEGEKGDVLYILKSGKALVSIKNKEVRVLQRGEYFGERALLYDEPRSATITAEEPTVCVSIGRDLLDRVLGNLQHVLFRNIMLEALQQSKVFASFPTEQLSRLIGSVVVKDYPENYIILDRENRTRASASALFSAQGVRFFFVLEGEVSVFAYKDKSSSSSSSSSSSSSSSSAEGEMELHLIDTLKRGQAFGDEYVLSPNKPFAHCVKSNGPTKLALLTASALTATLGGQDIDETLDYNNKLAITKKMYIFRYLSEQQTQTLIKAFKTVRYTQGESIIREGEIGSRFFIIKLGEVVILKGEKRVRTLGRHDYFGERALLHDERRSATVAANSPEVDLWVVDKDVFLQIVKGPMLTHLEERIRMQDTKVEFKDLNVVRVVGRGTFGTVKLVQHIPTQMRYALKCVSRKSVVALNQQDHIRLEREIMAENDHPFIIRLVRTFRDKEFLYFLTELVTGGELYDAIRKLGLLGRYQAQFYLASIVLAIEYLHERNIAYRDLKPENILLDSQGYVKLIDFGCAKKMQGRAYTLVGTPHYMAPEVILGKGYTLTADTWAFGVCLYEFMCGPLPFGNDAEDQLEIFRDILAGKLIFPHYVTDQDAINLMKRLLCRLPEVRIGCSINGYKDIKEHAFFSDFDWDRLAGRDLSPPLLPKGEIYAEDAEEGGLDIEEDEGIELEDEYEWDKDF

[23] = test system: Eimeria tenella; test: Anticococcidal activity against Eimeria tenella in Chick assessed as reduction in oocyte at 50 ppm relative to control; format: functional; set-up: scale not given: the % may be the effect or the level left; how it was run: as §1
[24] = test system: Eimeria mitis; test: Anticococcidal activity against Eimeria mitis in Chick assessed as reduction in oocyte at 50 ppm relative to control; format: functional; set-up: scale not given: the % may be the effect or the level left; how it was run: as §1
[25] = test system: Eimeria acervulina; test: Anticococcidal activity against Eimeria acervulina in Chick assessed as reduction in oocyte at 50 ppm relative to control; format: functional; set-up: scale not given: the % may be the effect or the level left; how it was run: as §1
[26] = test system: Eimeria maxima; test: Anticococcidal activity against Eimeria maxima in Chick assessed as reduction in oocyte at 50 ppm relative to control; format: functional; set-up: scale not given: the % may be the effect or the level left; how it was run: as §1

| Compound | Activity [1] | Activity [2] | Activity [3] | Activity [4] | Activity [6] | Activity [7] | Activity [8] | Activity [9] | Activity [10] | Activity [12] | IC50 [13] | Activity [16] | Activity [17] | other results |
| --- | --- | --- | --- | --- | --- | --- | --- | --- | --- | --- | --- | --- | --- | --- |
| CN(C)Cc1ccn2c(-c3ccnc(N)n3)c(-c3c(F)cc(F)cc3F)nc2c1 | 80% | 50% | 100% | 80% | <50% | 50% | 80% | 80% | <50% | 50% | 0.52 nM | 80% | <50% | Activity [5]: 80%; Activity [11]: <50%; Activity [14]: 50%; Activity [15]: 50% |
| CN(C)Cc1ccn2c(-c3nc(N)ncc3F)c(-c3ccc(F)cc3)nc2c1 |  | <50% | 100% |  |  | 50% | 80% | 100% | 80% | <50% | 0.23 nM |  | 50% | Activity [18]: 100%; Activity [19]: <50%; Activity [20]: 80%; Activity [21]: <50% |
| CN(C)Cc1ccn2c(-c3ccnc(NCCCO)n3)c(-c3ccc(F)cc3)nc2c1 | 80% | <50% |  | 80% | 80% | <50% |  |  | 80% | 80% | 0.33 nM | 80% |  |  |
| Cc1cnc(N)nc1-c1c(-c2ccc(F)cc2)nc2cc(CN(C)C)ccn12 | <50% | <50% | 80% | 80% | 80% | <50% | 80% | 80% | <50% | 80% | 0.23 nM | 80% | 80% |  |
| CN(C)Cc1ccn2c(-c3ccnc(NC4CCC4)n3)c(-c3ccc(F)cc3)nc2c1 | 80% | <50% | 80% | 80% | 50% | <50% | 80% | 80% | 80% | 50% | 0.22 nM | 80% | 80% |  |
| CN(C)Cc1ccn2c(-c3ccnc(N)n3)c(-c3ccc(F)cc3)nc2c1 | <50% | <50% | 80% | 80% | 80% | <50% | 80% | 80% | <50% | 80% | 0.23 nM | 80% | 80% |  |
| CN(C)Cc1ccn2c(-c3ccnc(NCc4cccc(F)c4)n3)c(-c3ccc(F)cc3)nc2c1 | 50% | <50% | 80% | 80% | <50% | <50% | 50% | 80% | <50% | <50% | 0.09 nM | <50% | 50% |  |
| CN(C)Cc1ccn2c(-c3ccnc(NC(=O)C4CC4)n3)c(-c3ccc(F)cc3)nc2c1 | 80% | <50% | 50% | 80% | 80% | 80% | 80% | 80% | 50% | <50% | 0.42 nM | 80% | 80% |  |
| CN(C)Cc1ccn2c(-c3ccnc(NC4CCCCC4)n3)c(-c3ccc(F)cc3)nc2c1 | <50% | <50% | 80% | 80% | 50% | <50% | 80% | 50% | 80% | 80% | 0.12 nM | 80% | 80% |  |
| CN(C)Cc1ccn2c(-c3ccnc(NS(=O)(=O)Cc4ccccc4)n3)c(-c3ccc(F)cc3)nc2c1 |  |  | <50% |  |  |  | <50% | <50% |  |  |  |  | <50% | inhibition [22]: 40% |
| CN(C)Cc1ccn2c(-c3ccnc(NC4CCCC4)n3)c(-c3ccc(F)cc3)nc2c1 | 80% | 50% |  | 80% | 80% | 80% |  |  | 80% | <50% | 0.102 nM | 80% |  |  |
| CN(C)Cc1ccn2c(-c3ccnc(NC(=O)C4CCC4)n3)c(-c3ccc(F)cc3)nc2c1 | <50% | <50% | 80% | 80% | 80% | <50% | 80% | 80% | 80% | <50% | 0.27 nM | 80% | 80% |  |
| CN(C)Cc1ccn2c(-c3ccnc(NC4CC4)n3)c(-c3ccc(F)cc3)nc2c1 | 80% | <50% | 80% | 80% | 50% | 80% | 80% | 80% | <50% | 80% | 0.08 nM | 80% | 80% |  |
| CCCCNc1nccc(-c2c(-c3ccc(F)cc3)nc3cc(CN(C)C)ccn23)n1 |  |  |  |  |  |  |  |  |  |  | 2.14 nM |  |  | Activity [23]: <50%; Activity [24]: <50%; Activity [25]: <50%; Activity [26]: <50% |
| CN(C)Cc1ccn2c(-c3ccnc(NCCO)n3)c(-c3ccc(F)cc3)nc2c1 | <50% | <50% | 80% | 80% | <50% | <50% | 80% | 80% | <50% | 50% | 0.3 nM | 50% | 80% |  |
| CN(C)Cc1ccn2c(-c3ccnc(NCC4CC4)n3)c(-c3ccc(F)cc3)nc2c1 | 80% | <50% | 80% | 80% | 80% | 80% | 80% | 80% | <50% | 80% | 0.064 nM | 80% | 80% |  |
| CN(C)Cc1ccn2c(-c3ccnc(NCc4c(F)cccc4F)n3)c(-c3ccc(F)cc3)nc2c1 | <50% | <50% | 80% | 80% | <50% | <50% | 50% | <50% | <50% | 50% | 0.06 nM | <50% | 80% |  |
| CN(C)Cc1ccn2c(-c3ccnc(NC=O)n3)c(-c3ccc(F)cc3)nc2c1 | 80% | <50% |  | 80% | 50% | 80% |  |  | 80% | 80% | 0.45 nM | 80% |  |  |
| COCCNc1nccc(-c2c(-c3ccc(F)cc3)nc3cc(CN(C)C)ccn23)n1 | 80% | <50% | 80% | 80% | <50% | <50% | 80% | 80% | <50% | 50% | 0.25 nM | 80% | <50% |  |
